The list is not random: actives were taken first. Their share in the collection is about 5.8%.
Pf Dd2 inh: P. falciparum Dd2 growth inhibitors, primary screen, SYBR Green fluorescence, single dose replicates | AID 1159554, 2015 | 72 h; hits give low values | activity change, % at 10 µM | hit rate 2.3% among 94,000; in the data active means activity change below about -80%; inconclusive means no clear call, values can overlap the other calls
T cruzi growth-1: T. cruzi intracellular proliferation inhibitors, primary screen, cell-based, beta-gal Tulahuen parasites, NIH3T3 host, luminescence; inhibition, % at 8.34 µM; hit rate 5.9% among 77,000; AID 624255, 2012; T. cruzi beta-gal in NIH3T3, GalScreen luminescence, 90 h;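 active means mean inhibition above about 93%, with at least 55% of replicates each passing it, limit read from the data, passing the limit was not always enough; inconclusive means only one of those two conditions holds; inactive means neither condition holds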
KDM4C inh: inhibitors of GASC-1 (KDM4C) histone demethylase, primary screen, biochemical, single concentration HTS. inhibition, % at 12.5 µM. GST-KDM4C 2-372, H3K9me3 peptide, LANCE TR-FRET. AID 720574, 2013. hit rate 0.15% among 96,000. Lysine-specific demethylase 4C (Homo sapiens), Q9H3R0;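 active means mean replicate inhibition above about 25%, with at least 55% of replicates also reaching it, limit read from the data, passing the limit was not always enough; inconclusive means only one of those two conditions met; inactive means neither condition met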
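Compound: one test concentration per compound; Material: GST-GASC-1 enzyme fragment 2-372; Amount: GASC-1 enzyme at 10 nM final in reaction; Also added: H3K9me3 peptide substrate, Fe(II), 2-oxoglutarate; Technique: LANCE TR-FRET; Times: 30 min demethylation and 1 h detection at room temperature.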
IDH1 R132H inh: inhibitors of IDH1 R132H reductase, primary screen, biochemical, plate reader, single point. hit rate 0.18% among 70,000. Isocitrate dehydrogenase [NADP] cytoplasmic (Homo sapiens), O75874. AID 624101, 2012. inhibition, % at 10 µM. diaphorase/resazurin fluorescence, 60 min; in the data active means inhibition above about 34%; inconclusive means no clear call, values can overlap the other calls; inactive means below about 11%;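 further: 0% = DMSO and 100% = no enzyme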
Target sequence (O75874 whole entry R132H): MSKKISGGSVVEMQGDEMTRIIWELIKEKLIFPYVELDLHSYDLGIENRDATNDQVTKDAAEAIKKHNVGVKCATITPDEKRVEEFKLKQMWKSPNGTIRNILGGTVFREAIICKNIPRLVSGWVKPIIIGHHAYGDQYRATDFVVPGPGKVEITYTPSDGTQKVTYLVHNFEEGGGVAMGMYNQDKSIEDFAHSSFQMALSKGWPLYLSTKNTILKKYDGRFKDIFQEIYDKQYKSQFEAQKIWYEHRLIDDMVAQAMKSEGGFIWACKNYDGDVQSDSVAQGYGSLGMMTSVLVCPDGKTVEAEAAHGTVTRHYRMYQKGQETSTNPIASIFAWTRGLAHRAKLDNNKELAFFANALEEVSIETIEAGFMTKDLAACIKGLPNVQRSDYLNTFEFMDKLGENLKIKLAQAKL
T cruzi growth-2: T. cruzi intracellular proliferation inhibitors, confirmation, cell-based, NIH3T3 host, beta-gal parasite, luminescence, cherry-pick. shares compounds with T cruzi growth-1. hit rate 72% among 5,600. inhibition, % at 8.35 µM. T. cruzi beta-gal in NIH3T3, GalScreen luminescence, 90 h;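 active means mean replicate inhibition above about 95% and at least 55% of replicates individually reaching it, limit read from the data; inconclusive means only one of the two criteria is met; inactive means neither criterion is met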
T cruzi growth-3: inhibitors of intracellular T. cruzi replication, confirmation, NIH3T3 host cells, beta-gal parasites, cherry-pick, set 2 | shares compounds with T cruzi growth-1 | T. cruzi beta-gal in NIH3T3, GalScreen luminescence, 90 h | inhibition, % at 2.09 µM | hit rate 21% among 5,600 | AID 651740, 2012;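 active means mean inhibition above about 95%, with at least 55% of replicates also reaching it, limit read from the data; inconclusive means meets just one of the two conditions; inactive means meets neither condition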;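 further: plate controls were neutral control median for no effect and positive control median for full effect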
3T3 cytotox: cytotoxicity in mouse NIH/3T3 fibroblasts, confirmation, cytotoxicity control for T. cruzi proliferation inhibitor project, cell-based, cherry-pick, single point | NIH/3T3 viability, CellTiter-Glo ATP luminescence, 90 h | hit rate 14% among 5,600 | cytotoxicity (signal decrease), % at 8.35 µM | AID 651742, 2012 | shares compounds with T cruzi growth-1;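 active means mean signal decrease across replicates above about 35% based on untreated-well scatter, with enough replicates individually passing, limit read from the data; inconclusive means no rule stated though some were filed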;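 further: 0% = median of neutral control wells and 100% = median of positive control wells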
3T3 cytotox 2: NIH/3T3 fibroblast cytotoxicity, confirmation, cytotoxicity control, cell-based, cherry-pick, single point, set 2; shares compounds with T cruzi growth-1; NIH/3T3 viability, CellTiter-Glo ATP luminescence, 90 h; inhibition, % at 24.9 µM; hit rate 56% among 5,600; AID 651744, 2012;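 active means mean loss of cell viability signal at or above a set limit, and enough replicates individually reaching it; inconclusive means meets only the mean limit or only the replicate share; inactive means meets neither condition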;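 further: 0% = median of neutral control wells and 100% = median of positive control wells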
Starred values were filed as active, the others as inactive; ? = inconclusive; / = no result given.

SMILES	Pf Dd2 inh	T cruzi growth-1	KDM4C inh	IDH1 R132H inh	T cruzi growth-2	T cruzi growth-3	3T3 cytotox	3T3 cytotox 2
C[C@H](CO)N1C[C@H](C)[C@H](CN(C)S(=O)(=O)c2ccc(F)cc2)Oc2ncc(-c3cccc(C(F)(F)F)c3)cc2C1=O	-24.8	109.0*	-0.9	-3.9	102.0*	59.0	42.3*	53.5*
COc1cccc(S(=O)(=O)N(C)C[C@@H]2Oc3ncc(C#CCN(C)C)cc3C(=O)N([C@@H](C)CO)C[C@H]2C)c1	-7.8	102.8*	9.6	-0.8	95.5*	93.1	2.4	3.5
C[C@H]1CN([C@@H](C)CO)S(=O)(=O)c2ccc(C3=CCCCC3)cc2O[C@H]1CN(C)C(=O)Cc1ccncc1	-77.2	98.2*	2.1	/	99.0*	68.0	37.1*	35.7*
O=C(NCC[C@H]1CC[C@H](NS(=O)(=O)c2ccc(F)cc2)[C@@H](CO)O1)Nc1ccc(Cl)cc1	6.0	-66.2	0.9	-0.2	/	/	/	/
COc1cccc(C#Cc2ccc([C@H]3[C@@H](C#N)N[C@@H]3CO)cc2)c1	-28.7	98.4*	-0.9	/	99.7*	100.8*	19.5	54.3*
C[C@@H]1CCCCO[C@@H](CN(C)Cc2ccncc2)[C@H](C)CN([C@H](C)CO)C(=O)c2cc(NC(=O)c3ccccc3)ccc2O1	1.5	81.4	4.2	/	/	/	/	/
N#C[C@@H]1N[C@H](CO)[C@@H]1c1ccc(C#CC2CCCC2)cc1	28.9	34.2	1.5	/	/	/	/	/
CN1c2ccc(-c3ccccc3F)cc2[C@@H]2[C@@H](CCN2C(=O)c2cccc(F)c2)[C@@H]1CO	-48.0	75.9	-4.7	/	/	/	/	/
C[C@H](CO)N1C[C@H](C)[C@H](CN(C)Cc2ccc(O)cc2)OCc2ccccc2-c2c(n(C)c3ccccc23)C1=O	30.3	/	1.3	/	/	/	/	/
COc1c(C)cc(Br)cc1C(=O)NC(=S)Nc1sc2c(c1C(N)=O)CCCCC2	/	/	/	-0.2	/	/	/	/
O=C(C1CCC1)N1CCCCN2[C@@H](CO)[C@H](c3ccc(-c4ccncc4)cc3)[C@@H]2C1	-0.7	?	4.8	/	101.8*	87.5	14.7	?
O=C(C[C@H]1C[C@H]2c3cc(NC(=O)NC4CCCC4)ccc3O[C@H]2[C@H](CO)O1)NCc1ccccc1	-15.2	53.1	0.6	0.1	/	/	/	/
C[C@@H]1CCCCO[C@@H](CN(C)C(=O)NC2CCCCC2)[C@H](C)CN([C@@H](C)CO)C(=O)c2cc(NC(=O)Nc3ccccc3)ccc2O1	-18.4	5.2	0.3	0.0	/	/	/	/
Cc1noc(C)c1NC(=O)N1C[C@@H](O)COC[C@@H]2O[C@@H](CC(=O)NCC3CC3)CC[C@H]21	/	77.2	1.1	/	/	/	/	/
CCC(=O)N(C)C[C@H]1Oc2cc(-c3cncnc3)ccc2S(=O)(=O)N([C@@H](C)CO)C[C@@H]1C	27.0	12.6	1.4	-0.5	/	/	/	/
COc1cccc(C#Cc2ccc3c(c2)O[C@H](CN(C)C(C)=O)[C@@H](C)CN([C@H](C)CO)S3(=O)=O)c1	-70.7	?	-0.7	0.1	105.4*	37.8	10.1	35.3*

High-throughput results as filed in PubChem.
